Assay outcomes deposited in PubChem by several laboratories.
Most compounds without a hit are left out; they make up all but 1.3% or so of the library.
Furin inhibitor = inhibitors of human furin | 0.061% of 220,000 active | P09958 | AID 463115 | inhibition, % at 20 µM or 30 µM | purified furin, fluorogenic substrate cleavage; in the data active = inhibition above about 25%
EP2 mod = EP2 receptor (human) modulation; induction, % at 25 µM; 0.83% of 260,000 active; AID 940; P43116; EP2-expressing cells, cAMP HTRF FRET, PGE2 co-stimulation;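 active = compounds whose cAMP rise, as percent of the full-agonist control response, exceeds 60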;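 also: rat C6 glioma line stably carrying human EP2 under a CMV promoter; the protocol text gives 20 µM as final concentration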
PGE2 EP2 inh = EP2 receptor (human) inhibition. C6 glioma cells expressing human EP2, cAMP TR-FRET; cells stimulated with saturating PGE2. inhibition, % at 25 µM. 0.52% of 260,000 active;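 active = percent inhibition above 40 after rounding to a whole number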;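 also: rat C6 glioma host cells with rolipram phosphodiesterase inhibitor present; the protocol text gives 20 µM as final concentration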
JMJD2C inh = blocks human GASC-1 demethylase activity; Q9H3R0; 0.069% of 330,000 active; inhibition, % at 2.35 µM; GST-JMJD2C(1-420) H3K9me3 demethylation, DELFIA europium;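 active = more than half of a compound's replicate wells show inhibition beyond 50%, single wells judged on their own value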;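 also: signal counts dimethyl H3K9 product captured on neutravidin plate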
Target sequence (Q9H3R0 1-420 limits assumed): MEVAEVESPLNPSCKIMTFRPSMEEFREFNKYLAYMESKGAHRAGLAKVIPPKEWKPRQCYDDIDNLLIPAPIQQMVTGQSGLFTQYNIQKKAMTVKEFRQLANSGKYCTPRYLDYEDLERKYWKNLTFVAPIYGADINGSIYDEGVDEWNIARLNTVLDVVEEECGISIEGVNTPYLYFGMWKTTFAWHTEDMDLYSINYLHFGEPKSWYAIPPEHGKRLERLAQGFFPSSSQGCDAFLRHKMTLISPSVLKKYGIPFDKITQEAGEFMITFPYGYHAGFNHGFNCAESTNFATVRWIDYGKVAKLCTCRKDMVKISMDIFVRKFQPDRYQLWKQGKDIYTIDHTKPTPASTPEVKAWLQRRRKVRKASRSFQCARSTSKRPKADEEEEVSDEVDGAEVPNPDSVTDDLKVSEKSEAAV
NR2E3 ag-1 = agonists of human nuclear receptor NR2E3; Q9Y5X4; GST-NR2E3/biotin-RetCOR TR-FRET, 1536-well; inhibition of corepressor binding, % at 4.78 µM; 0.12% of 320,000 active;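 active = percent inhibition above the cutoff of mean plus 3 SD of all tested compounds, set per screening campaign, cut at about 20% in these data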
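System: GST-tagged NR2E3 plus biotinylated RetCOR corepressor; Amount: 1.35 nM GST-tagged NR2E3 final; Dosing: single nominal compound dose of 4.8 µM; Schedule: 5 h incubation at 4 °C; Technique: TR-FRET with europium anti-GST and streptavidin-D2, 340 nm excitation; Controls: biotin wells as high control, 0.6% DMSO wells as low control.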
NR2E3 ag-2 = agonists of human NR2E3 nuclear receptor. Q9Y5X4. CHO-S Gal4-NCOR/VP16-NR2E3 two-hybrid, luciferase. inhibition of corepressor binding, % at 3.98 µM. 0.35% of 360,000 active. AID 602229;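 active = inhibition above the mean of all tested compounds plus 3 SD, cut at about 70% in these data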;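 also: higher means lower luciferase signal from less NR2E3 corepressor binding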
NR2E3 ag confirm = confirmation of human NR2E3 agonists; shares compounds with NR2E3 ag-2; CHO-S mammalian two-hybrid NR2E3-NCOR, luciferase luminescence; inhibition, % at 3.98 µM; 51% of 2,300 active; AID 624378;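 active = average inhibition above a cutoff equal to the mean inhibition of all tested compounds plus one SD, cut at about 70% in these data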
VP16 counter = reduces GAL4-VP16 reporter signal in NR2E3 counterscreen | shares compounds with NR2E3 ag-2 | CHO-S GAL4-VP16 luciferase reporter, luminescence | inhibition, % at 3.98 µM | 29% of 2,300 active | AID 624379;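 active = mean inhibition above a cutoff equal to the average over all tested compounds plus one standard deviation, cut at about 70% in these data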;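 also: luciferase from a UAS reporter driven by GAL4-VP16 transactivation; higher means less reporter light so more repression of VP16 activity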
Hits are given with their value; – = inactive; · = no result given.

SMILES	Furin inhibitor	EP2 mod	PGE2 EP2 inh	JMJD2C inh	NR2E3 ag-1	NR2E3 ag-2	NR2E3 ag confirm	VP16 counter
Cc1ccc(NC(=O)C2CCN(S(=O)(=O)c3ccc4c(c3)NC(=O)C(C)S4)CC2)cc1Cl (stereo unspecified)	·	·	·	–	–	105	98	85
Cc1cc(/C=N/n2cnnc2)c(C)n1-c1ccc(OCc2ccc(F)cc2)cc1	–	–	–	–	–	–	96	85
COc1ccc(-c2cc(-c3ccccc3)nc(SC(C)C(=O)O)c2C#N)cc1 (stereo unspecified)	·	·	·	–	–	–	·	·
c1ccc(-c2csc3ncnc(NCC4COc5ccccc5O4)c23)cc1 (stereo unspecified)	–	–	–	–	–	91	98	89
O=C(COc1ccc2c3c(c(=O)oc2c1)CCC3)NCc1ccccc1	·	–	–	·	·	·	·	·
O=C(Nc1ccc(Cl)c(Cl)c1)c1cccc(S(=O)(=O)NCc2cccnc2)c1	–	–	–	–	–	–	84	72
Cc1cc2ccccc2n2c(SCC(=O)N(C(C)C)C(C)C)nnc12	·	–	–	·	·	·	·	·
Cc1cccc(NC(=O)CSc2nc3c(=O)[nH]c(=O)[nH]c3n2C)c1	·	–	–	·	·	·	·	·
CCc1cc2ccc(C)c(C)c2nc1SCC(=O)NNC(C)=O	·	–	–	·	·	·	·	·
COc1ccccc1-c1nnc(Nc2nc3c(OC)cccc3s2)o1	–	–	–	–	–	74	–	–
Cc1nnsc1C(=O)NC1CCCc2c1cnn2-c1ccccc1F (stereo unspecified)	·	·	·	–	–	83	86	–
Cc1csc(NC(=O)CSCC(=O)O)c1-c1nc2ccccc2s1	–	–	–	–	–	–	–	–
COC(=O)c1c(NC(=O)C2CCCO2)sc2c1CCCC2 (stereo unspecified)	·	–	–	·	·	·	·	·
COc1cccc(COc2ccccc2C2Nc3ccc(Br)cc3C(=O)N2NC(=O)c2ccncc2)c1 (stereo unspecified)	–	–	·	–	–	–	–	–
Cc1cc(CNC(=O)Cc2ccccc2)c2ccccc2n1	–	–	–	–	–	–	·	·
COc1ccc(OC)c(C(=O)CSc2nnc(C)c(=O)[nH]2)c1	·	–	–	·	·	·	·	·
Cc1ccc2ccc3ccc(C)nc3c2n1	·	·	·	–	–	92	–	–
COc1ccc(CNC(=O)c2cccc3c(-c4ccc(F)c(F)c4)coc23)cc1OC	·	·	·	·	·	–	80	–
O=C(O)c1ccc(S(=O)(=O)/N=C2\C=C(Nc3ccccc3F)C(=O)c3ccccc32)cc1	·	·	·	–	–	104	100	–
Cc1ccnc(-n2cccc2CNc2n[nH]c3nc(C)cc(C)c23)c1	·	–	–	·	·	·	·	·
Cc1ccc(-n2nnnc2SCn2nnc3ccccc3c2=O)c(C)c1	–	–	–	–	–	92	89	72
COc1ccc(-c2nsc3c(N4CCCCC4C)ncnc23)cc1 (stereo unspecified)	–	–	–	–	–	94	84	72
CC(C)C(Sc1nc(-c2ccccc2)cc(-c2ccccc2)c1C#N)C(=O)O (stereo unspecified)	–	62	–	–	–	–	–	–
Cc1csc2ncnc(NCCc3ccccn3)c12	–	–	–	–	–	71	90	77
OC(c1ccc(F)cc1)c1nc(-c2ccncc2)cs1 (stereo unspecified)	·	·	·	·	·	79	83	71
SMILES	Furin inhibitor	EP2 mod	PGE2 EP2 inh	JMJD2C inh	NR2E3 ag-1	NR2E3 ag-2	NR2E3 ag confirm	VP16 counter
COc1ccc(S(=O)(=O)N/N=C\c2ccc3c(c2)OCO3)c(OC)c1	·	·	·	–	·	–	–	–
Cc1ccccc1NC1=C/C(=N\S(=O)(=O)c2cccs2)c2ccccc2C1=O	–	–	–	–	–	–	100	99
Cc1cc2cc3c(cc2n2c(=O)n(CC(=O)N(C(C)C)C(C)C)nc12)OCO3	·	–	–	·	·	·	·	·
O=S(=O)(Nc1ccc2c(c1)OCCO2)c1cccc2nsnc12	–	–	–	–	–	–	–	–
CCc1cc(-c2nnn(CCC3COCCO3)c2CC)ccc1-c1cn(Cc2ccccc2)nn1 (stereo unspecified)	·	·	·	·	·	76	76	–
O=C(NCCC1=CCCCC1)c1ccc(Cl)c(S(=O)(=O)N2CCCCC2)c1	·	·	·	–	–	–	–	–
Cc1ccc(OCC(=O)N2CCCC2)cc1C	·	–	–	·	·	·	·	·
COc1ccc(-n2nnnc2SCC(=O)NC2CCCC2)cc1OC	·	·	·	–	–	–	·	·
CCCOc1ccc(OCC(=O)c2[nH]c(C)c(C(C)=O)c2C)cc1	–	–	–	–	–	79	94	78
COc1cccc(NC(=O)c2sc3nc4n(c(=O)c3c2C)CCC4)c1	·	·	·	–	–	–	·	·
CCC(O)C1CCN(C(=O)c2cc(COc3ccc4ncccc4c3)on2)CC1 (stereo unspecified)	–	–	–	–	–	78	96	85
O=C(CCNS(=O)(=O)c1cccc2nsnc12)Nc1ccc2c(c1)OCCO2	–	–	–	–	–	–	·	·
COc1cc(-c2coc3c(C(=O)NCc4ccc(OC)c(OC)c4)cccc23)ccc1O	·	·	·	·	·	–	–	–
Cc1ccc2nc(N3C(=O)CNC3=S)sc2c1	–	–	–	–	–	–	–	–
Cc1ccc(-n2ncc3c2CCCC3NC(=O)c2ccoc2)cc1C (stereo unspecified)	·	·	·	–	–	–	·	·
O=C(Nc1ccccc1SC(=O)c1ccccc1)c1ccccc1	·	·	·	·	·	–	·	·
CC(C)NCC(O)c1ccc(NS(C)(=O)=O)cc1 (stereo unspecified)	·	–	–	–	–	–	·	·
CC(Cc1ccc(O)c(O)c1)C(C)Cc1ccc(O)c(O)c1 (stereo unspecified)	·	·	–	–	–	·	·	·
COc1cccc(CNS(=O)(=O)c2ccc3c(c2)CC(C)N3C(=O)C2CC2)c1 (stereo unspecified)	·	·	·	–	–	–	–	–
CCCC(=O)c1ccc(N2CCN(C(=O)c3ccccc3Br)CC2)c(F)c1	–	–	–	–	–	84	74	–
Cc1ccc(-n2sc3cc(F)ccc3c2=O)c(C)c1	·	·	·	·	·	–	–	–
O=C(c1ccc2ncccc2c1)N1CCCC1c1nc2ccccc2[nH]1 (stereo unspecified)	·	–	·	·	·	·	·	·
Brc1ccc(-c2nnc3c4ccccc4nc(N4CCOCC4)n23)cc1	–	–	·	–	–	80	–	–
Cc1nc2ccccc2c(N)c1C(=O)/C=C/c1ccccc1	·	·	·	–	–	–	–	–
CCN(CC)c1c([N+](=O)[O-])c(=O)n(C)c2ccccc12	–	–	–	–	–	–	·	·
COc1ccc(C(=O)c2sc(Nc3ccccc3)nc2N)cc1OC	·	·	·	–	–	102	80	–
CCOC(=O)CSc1nnc(COc2ccc3ccccc3c2)n1-c1ccccc1	·	–	–	·	·	·	·	·
